EphB4 ephrin blk: EphB4-ephrin-B2 interaction antagonism; P54760; EphB4 LBD / TNYL-RAW-Alexa532 peptide, fluorescence polarization; inhibition, % at 7 µM; actives 0.15% (n = 97,000);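 active = inhibition above the screen-wide mean inhibition plus 3 SD, cut at about 15% in these data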
PostGolgi yeast: growth inhibition of a yeast mutant, post-Golgi transport screen. inhibition, % at 10 µM. AID 739. actives 0.9% (n = 98,000). post-Golgi transport phenotypic cell assay;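 note: yeast cells grown in 1536-well plates; yeast grown about 18 h at 30C before absorbance read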
Ecoli tolC: E. coli tolC mutant growth inhibition. growth inhibition, % at 10 µM (by protocol). E. coli BW25113 tolC mutant growth, OD615. actives 2.2% (n = 65,000). AID 573;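 active = growth inhibition at or above a cutoff equal to the mean over every tested compound plus 3 SD, cut at about 60% in these data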;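 note: growth measured after 20 h incubation at 37 °C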
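System: E. coli ΔtolC::kan strain BW25113; Buffer or medium: LB broth supplemented with 50 µg/mL kanamycin; Compound: 10 µM final, single dose; Incubation: bacterial growth with compound for 20 h at 37 °C; Signal: A615 absorbance measurement; Evaluation: growth inhibition in percent.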
E coli WT exp: blocks growth of wild type E. coli BW25113; OD600 absorbance; growth inhibition, % at 100 µM; actives 0.15% (n = 98,000); AID 710;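 active = growth inhibition above about 50% at one test dose, limit read from the data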;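 note: growth measured after 20 h incubation at 37 °C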
PostGolgi ctrl: growth of the yeast control strain, post-Golgi counter-screen; actives 5% (n = 98,000); inhibition, % at 10 µM; efflux-deficient yeast background strain, growth absorbance A615, 16 h
Large screens that a line does not name were inactive. The list is not random: actives were taken first. Their share in the collection is about 6%. Cut-off read from the data, not from the text of the source, unless noted: active = inhibition above about 30%; inactive = the rest.

CCc1nc(SCC(=O)c2cccs2)c2oc3ccccc3c2n1	none (no result: Ecoli tolC)
Cc1ccc(C(Sc2ccccc2)C(Cn2cncn2)C(=O)c2ccccc2)cc1 (centres undefined)	none (no result: Ecoli tolC)
Cc1cccc(C(=O)Nc2ccc(O)cc2)c1	none
Cc1cccc(-n2c(C)nc3c(cnn3-c3ccc(F)cc3)c2=O)c1	PostGolgi ctrl 33
O=C(Nc1ccccc1F)c1ccc(-n2cncn2)nc1	none (no result: Ecoli tolC)
Cc1nn(C)c(C)c1S(=O)(=O)N1CCCC(C(=O)N2CCN(c3ccc(Cl)cc3)CC2)C1 (centres undefined)	none
COc1ccc(S(=O)(=O)N(C)CC(=O)N2CCC(C(N)=O)CC2)cc1Cl	none (no result: EphB4 ephrin blk)
CCc1nc(NCCCn2ccnc2)c2oc3ccccc3c2n1	PostGolgi ctrl 33
CC(C(=O)N1c2ccccc2Sc2ccccc21)n1nnc(-c2cccs2)n1 (centres undefined)	PostGolgi ctrl 32
CCC1CCCCN1c1cc(C)nc2cc(-c3cccc(C)c3)nn12 (centres undefined)	PostGolgi ctrl 55 (no result: Ecoli tolC)
COc1ccc(Cc2nc(C(=O)Nc3ccc(F)cc3)cs2)cc1	none (no result: Ecoli tolC)
OC(COc1ccc2ccccc2c1Br)Cn1cnc(-c2ccccc2)c1 (centres undefined)	PostGolgi ctrl 52.6 (no result: Ecoli tolC)
Cc1ccc(N2CCN(S(=O)(=O)N3CCCCCC3)CC2)cc1Cl	PostGolgi yeast 31 (no result: Ecoli tolC)
COc1cccc(=O)c2c(C)n(-c3cc(C)cc(C)c3)c(C)c12	PostGolgi ctrl 47 (no result: Ecoli tolC)
N#Cc1nc(-c2ccc(OCc3ccccc3)cc2)oc1NCCCn1ccnc1	Ecoli tolC 100
N#Cc1nc(COc2ccc(Br)cc2)oc1NCCCn1ccnc1	Ecoli tolC 97
Cc1cccc(C)c1Nc1nnc(SCc2cc([N+](=O)[O-])cc3c2OCOC3)s1	PostGolgi ctrl 33 (no result: Ecoli tolC)
S=c1[nH]nc(C2CCCCC2)n1/N=C/C=C/c1ccccc1	PostGolgi ctrl 31 (no result: Ecoli tolC)
COc1ccc(-c2nc3ccccc3n2Cc2ccccc2)cc1	PostGolgi ctrl 55 (no result: Ecoli tolC)
C=CCc1cc(OC)ccc1OCC(O)CN1CCN(c2ccc(OC)cc2)CC1 (centres undefined)	PostGolgi ctrl 45
O=c1[nH]c2ccc(Cl)cc2c(-c2ccccc2)c1N1CCOCC1	none (no result: EphB4 ephrin blk)
Cc1ccc(N=Cc2c(O)n(-c3ccc4c(c3)OCO4)c(=O)c3ccccc23)cc1	PostGolgi yeast 30 (no result: Ecoli tolC)
CCOc1ccccc1N1CCN(C(=O)c2cccc(-c3ccc(O)cc3)c2)CC1	PostGolgi ctrl 99
Clc1ccc2[nH]cc(-c3nnnn3-c3ccccc3)c2c1	none (no result: Ecoli tolC)
Cc1noc(C)c1COC(=O)c1ccccc1Sc1ccccc1C#N	PostGolgi ctrl 30.3
O=c1cccccc1NCc1ccccc1	none
CCOC(=O)CC(=O)Nc1ccc(C(=O)OCC)cc1	none
Nc1nc(CN2CCN(c3ccccc3)CC2)nc(N2CCCc3ccccc32)n1	none
CCOC(=O)CNC(=O)C(Cc1ccccc1)NS(=O)(=O)c1ccc2c(c1)CCC(=O)N2 (centres undefined)	none (no result: PostGolgi yeast, E coli WT exp, PostGolgi ctrl)
COC(=O)c1cc(COc2ccc3oc(C)c(C(=O)OC(C)C)c3c2)c(C)o1	none (no result: Ecoli tolC)
CCOC(=O)c1sc(NC(=O)c2ccccc2OC)nc1C	PostGolgi ctrl 41.8 (no result: Ecoli tolC)
CS(=O)(=O)N(CC(=O)Nc1ccccc1Sc1ccccc1)c1cccc(Br)c1	PostGolgi ctrl 41.3 (no result: Ecoli tolC)
CC(C(=O)Nc1ccc(C(=O)O)cc1)N1C(=O)c2ccccc2C1=O (centres undefined)	none
Cc1ccc(Nc2nc(-c3c(C)nc4ccccn34)cs2)cc1	PostGolgi ctrl 74.8 (no result: Ecoli tolC)
COC(=O)c1ccccc1NC(=O)c1sc(N)nc1C	none
CC(C(=O)Nc1ncn[nH]1)N1C(=O)c2ccccc2C1=O (centres undefined)	none (no result: PostGolgi yeast, Ecoli tolC, E coli WT exp, PostGolgi ctrl)
N#Cc1cn(CCOc2ccccc2F)c2ccccc12	Ecoli tolC 74, PostGolgi ctrl 58
CCCOc1ccc(-c2nc(C#N)c(NCCCn3ccnc3)o2)cc1	none (no result: Ecoli tolC)
CCOC(=O)CNC(=O)c1sc(NC(=O)c2cccc(F)c2)nc1C	PostGolgi ctrl 35 (no result: Ecoli tolC)
COCCOc1ccc(C(F)(F)F)cc1NC(=O)COC(=O)c1c(C)noc1C	none
Cc1ccc(Oc2c(C=O)c3ccccc3n2C)cc1	PostGolgi ctrl 33 (no result: Ecoli tolC)
Clc1ccc(Cn2nnc(-c3ccc(CN4CCOCC4)cc3)n2)cc1	PostGolgi yeast 82.0, PostGolgi ctrl 50.9
CCOC(=O)c1c(C)oc2cc(Br)c(O)c(Br)c12	PostGolgi ctrl 52 (no result: EphB4 ephrin blk)
CSc1oc(-c2ccco2)nc1S(=O)(=O)c1ccccc1	none
COc1ccccc1-c1cc(C(F)(F)F)nc(S(=O)(=O)CCCC(=O)N2CCCCC2C)n1 (centres undefined)	PostGolgi ctrl 62
CCS(=O)(=O)N1Cc2ccccc2CC1C(=O)NCC12CC3CC(CC(C3)C1)C2 (centres undefined)	none (no result: Ecoli tolC)
O=C(C1CCCN(S(=O)(=O)c2cccc3nonc23)C1)N1CCN(c2cccc(Cl)c2)CC1 (centres undefined)	PostGolgi ctrl 45 (no result: Ecoli tolC)
Nc1ccc(-n2nncc2-c2ccc(Cl)cc2)cc1	none (no result: Ecoli tolC)
Cc1ccc(O)c(-c2cc(C(F)(F)C(F)F)[nH]n2)c1	none
COc1ccc(C(=O)NCc2ccccn2)cc1	none (no result: PostGolgi yeast, Ecoli tolC, E coli WT exp, PostGolgi ctrl)
OCCN1CCN(c2ncnc3c2sc2nc(N4CCOCC4)c4c(c23)CCC4)CC1	none (no result: EphB4 ephrin blk)
C=CCc1ccccc1OCC(O)CN1CCN(c2ccccc2OC)CC1 (centres undefined)	none
CCCC(=O)Nc1ccc(NC(=O)CCc2ccccc2)cn1	PostGolgi yeast 30
O=C(Nc1ccc(F)cc1)N1CCN(c2ccc3nnc(-c4ccc(F)cc4)n3n2)CC1	none (no result: Ecoli tolC)
COc1ccc(-n2c(C)nc3c(cnn3-c3ccc(Cl)cc3)c2=O)cc1	Ecoli tolC 75
Cc1nn(C)c(Oc2cccc(Cl)c2)c1C(=O)Nc1ccc(F)cc1	none (no result: Ecoli tolC)
O=C(CSc1nnc(-c2ccc(O)cc2)n1Cc1ccco1)N1CCc2ccccc2C1	none
Clc1ccc(CSc2nnnn2-c2ccc3c(c2)OCO3)c(Cl)c1	none (no result: Ecoli tolC)
CC(=O)N1N=C(c2cccc(Cl)c2)OC1c1ccc(C(C)C)cc1 (centres undefined)	PostGolgi ctrl 35 (no result: Ecoli tolC)
O=C(Nc1ccc2c(c1)OCO2)c1ccc(COc2ccc3c(c2)CCC3)o1	Ecoli tolC 72
Nc1nc(CN2CCN(c3cccc(Cl)c3)CC2)nc(N2CCCc3ccccc32)n1	Ecoli tolC 100, PostGolgi ctrl 42
Cc1ccc(C(C)C)c(OCCCN2CC(C)OC(C)C2)c1 (centres undefined)	PostGolgi yeast 83
COc1ccc(Cc2nc(C(=O)Nc3ccc(Cl)cc3)cs2)cc1	PostGolgi ctrl 38 (no result: Ecoli tolC)
COC(=O)c1cc(NCc2ccc3c(c2)OCO3)ccc1N1CCOCC1	none (no result: Ecoli tolC)
N=c1n(CC(=O)O)c2ccccc2n1Cc1ccccc1Cl	none
COc1nnc(-c2ccc(N3CCCCC3)c(N)c2)c2ccccc12	Ecoli tolC 63 (no result: PostGolgi yeast, E coli WT exp, PostGolgi ctrl)
Cc1ccc(NC(=O)c2ccc(-n3cccn3)c([N+](=O)[O-])c2)cc1C	none (no result: Ecoli tolC)
